SR-BI HDL uptake = inhibitors of mouse SR-BI mediated HDL lipid uptake | ldlA[mSR-BI] CHO cells, DiI-HDL uptake fluorescence, 3 h | hit rate 0.96% among 320,000 | inhibition, % at 12.5 µM;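 active = mean replicate inhibition of at least 70% and a set share of replicates each scoring 70 or more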;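 note: 0% = median of neutral control wells and 100% = median of positive control wells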
Target sequence (Q61009 whole entry, looked up): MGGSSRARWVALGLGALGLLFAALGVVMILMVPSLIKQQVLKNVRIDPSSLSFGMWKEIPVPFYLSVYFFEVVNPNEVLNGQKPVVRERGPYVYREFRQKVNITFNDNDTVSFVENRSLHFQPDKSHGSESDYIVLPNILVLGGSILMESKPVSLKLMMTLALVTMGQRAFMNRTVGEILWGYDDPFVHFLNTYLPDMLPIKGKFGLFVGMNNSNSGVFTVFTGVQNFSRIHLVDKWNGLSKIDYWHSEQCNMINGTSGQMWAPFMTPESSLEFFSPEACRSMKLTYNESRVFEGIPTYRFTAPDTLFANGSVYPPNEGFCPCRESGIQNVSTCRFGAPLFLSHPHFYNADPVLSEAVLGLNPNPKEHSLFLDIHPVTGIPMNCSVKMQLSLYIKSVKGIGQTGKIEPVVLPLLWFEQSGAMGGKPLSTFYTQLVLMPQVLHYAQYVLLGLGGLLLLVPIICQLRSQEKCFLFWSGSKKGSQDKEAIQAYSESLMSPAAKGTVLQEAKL
GRK2 aptamer HTS = inhibitors of human GRK2 displacing RNA aptamer | P25098 | inhibition of aptamer binding, % at 10 µM | hit rate 0.59% among 330,000 | bead flow cytometry, FAM-aptamer displacement from GRK2;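 active = inhibition of aptamer binding above 40%, roughly 3 SD of noise, on plates passing a quality check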;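 note: median bead fluorescence of bound FAM aptamer so fluorescent compounds give negative values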
SR-BI DiI-HDL act = activators of SR-BI mediated HDL lipid uptake | CHO ldlA[mSR-BI] cells, DiI-HDL uptake fluorescence, 3 h; 100 = double the neutral-control signal | activation, % at 12.5 µM | hit rate 0.096% among 320,000;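 active = mean replicate activation of at least 60% and every replicate at or above 60%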;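 note: 0% = median plate neutral-control signal and 100% = twice that signal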
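Test system: SR-BI-overexpressing, LDLR-lacking CHO cells. Measured by: DiI fluorescence, bottom read. Medium: Ham's F12 with 0.5% BSA, HEPES 25 mM, pH 7.4. Timing: 3 h uptake period with compound, 37 °C.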
Rin1 Abl inh = blocks binding of human Rin1 to Abl; P00519+Q13671; TR-FRET Rin1/Abl binding, biochemical; inhibition, % at 7.35 µM; hit rate 0.4% among 360,000; in the data active = inhibition above about 5%, passing the limit was not always enough
* marks the source's active call; other numbers are inactive results; x = no result given. An excerpt weighted towards active compounds, which were near 1.9% of everything screened.

SMILES	SR-BI HDL uptake	GRK2 aptamer HTS	SR-BI DiI-HDL act	Rin1 Abl inh
COC(=O)C1=C(c2cccc(OC)c2OC)C[C@@H]2CC[C@H]1N2C(=O)NCc1ccco1	-10	0	10	-1
COc1cc(OC)c(OC)cc1CN1CCN(C(=O)COc2ccc3ccccc3c2)CC1	x	0	x	0
Cc1ccc(C2=NCC(=O)N(CC(=O)N3CCCCC3)c3sc(C)c(C)c32)cc1	88*	1	-88	-2
COc1ccc(Cn2c(O)c(/C=N/NC(=O)c3ccncc3)c(=O)[nH]c2=O)cc1	-2	1	2	-1
CCOc1ccc(-n2c(-c3cccs3)nc3ccccc3c2=O)cc1	44	2	-44	3
O=C(N/N=C/c1c(O)n(CCc2ccccc2)c(=O)[nH]c1=O)c1ccccc1O	x	0	x	-3
CN(C)c1ccc(/C=C/C=C/c2sc3ccccc3[n+]2C)cc1	15	0	-15	-19
CCn1nc(-c2cccs2)nc2c(=O)n(C)c(=O)nc1-2	5	x	-5	20*
N=c1c[n+](C2CCCCC2)[n-]o1	-4	0	4	-1
O=C(c1cccc2ccccc12)C1CCCN(C2CCC2)C1 (configuration not stated)	-7	0	7	0
CCCCCCn1c(O)c(/C=N/N2CCCCCC2)c(=O)[nH]c1=O	-151	1	151*	-1
CCOP(=O)(CCP(=O)(OCC)OCC)OCC.C[CH2][Sn]([Cl])([Cl])[CH2]C	3	x	-3	5
CCC(C#N)(CC)P(=S)(c1ccccc1)c1ccccc1	-63	4	63*	0
Cc1cc(N(CCCl)CCCl)ccc1C=NNC(=O)c1cccnc1	89*	x	-89	1
COc1nc(C)nc(NC(=O)NS(=O)(=O)c2ccccc2Cl)n1	-3	0	3	-1
CCCN1CCCC(C(=O)c2cc(C)c(OC)c(C)c2)C1 (configuration not stated)	-5	0	5	-2
CCN(CC)C(=O)c1ccc(NC(=O)c2ccc3c(c2)NC(=O)CS3)cc1	72*	1	-72	2
c1ccc(CN2Cc3ccccc3-n3nncc3C2)nc1	x	x	x	-5
COc1ccc(Cn2c(O)c(/C=N/NC(=O)c3ccccc3O)c(=O)[nH]c2=O)cc1	97*	3	-97	-2
CC[n+]1c(/C=C/C=C/c2ccc(N(C)C)cc2)sc2ccccc21	94*	22	-94	-33
C=CCN1CC[C@]23c4c5ccc(O)c4O[C@H]2C(=O)CC[C@@]3(O)[C@H]1C5	-11	1	11	1
O=C(N/N=C/c1c(O)n(Cc2ccc(F)cc2)c(=O)[nH]c1=O)c1ccccc1O	75*	2	-75	-1
O=c1[nH]c(O)c(C=Nc2ccccc2[N+](=O)[O-])c(=O)[nH]1	x	58*	x	x
Cc1ccc(NC(=O)CN2C(=O)CN=C(c3ccccc3)c3cc(Cl)ccc32)cc1	33	1	-33	1
O=C(NN=Cc1ccc(N(CCCl)CCCl)cc1Cl)c1cccnc1	80*	x	-80	-2
SMILES	SR-BI HDL uptake	GRK2 aptamer HTS	SR-BI DiI-HDL act	Rin1 Abl inh
NC(Cc1cc(O)c(O)cc1O)C(=O)O (configuration not stated)	x	71*	x	x
C[CH2][Hg][S]c1ccccc1C(=O)O	106*	0	-106	-4
COc1cccc(CN2CCN(C(=O)COc3ccc4ccccc4c3)CC2)c1	86*	0	-86	1
O=C(N/N=C/c1c(O)n(Cc2ccccc2)c(=O)[nH]c1=O)c1ccccc1O	117*	4	-117	0
CCOc1ccc(-n2c(O)c(C=Nc3ccc(N(CC)CC)cc3)c(=O)[nH]c2=O)cc1	15	3	-15	-5
CCS(=O)(=O)NC(C)c1nnc2n1-c1ccc(Br)cc1C(c1ccccc1Cl)=NC2 (configuration not stated)	x	0	x	1
CN(C)c1ccc(NC(=O)CN2C(=O)CN=C(c3ccccc3)c3cc(Cl)ccc32)cc1	59	0	-59	0
CN(C)c1ccc(NC(=O)CN2C(=O)CN=C(c3ccccc3)c3ccccc32)cc1	83*	0	-83	-2
C=CCn1c(O)c(/C=N/NC(=O)CCCC)c(=O)[nH]c1=S	-8	2	8	-6
COc1ccc(CCN)cc1O	10	0	-10	1
C=Cc1ccc(Cn2c(C(=O)O)c(C=O)c3ccccc32)cc1	-18	7	18	1
CCN(CC)c1ccc(N=Cc2c(O)n(-c3ccccc3)c(=O)[nH]c2=O)cc1	26	100*	-26	4
COc1ccc(Cn2c(O)c(/C=N/NC(=O)c3ccccc3)c(=O)[nH]c2=O)cc1	81*	0	-81	-1

Source: PubChem
